The record followed here is ChEMBL document CHEMBL2021813, “Semisynthetic neoclerodanes as kappa opioid receptor probes” (Bioorg Med Chem, 2012).

In general, Emax refers to the maximal effect, on the per cent scale that the assay sets. As a reminder, the EC50 is the concentration needed to bring the measured effect to its halfway point. In general, Ki refers to a dissociation constant, usually derived from enzyme kinetics or from competition with a known ligand.

SMILES strings stand for the structures. A value given as a limit tells only on which side of the number the result lay.

Data set [1] in a line: Chemical solubility of the compound in THF. Type of data set: physicochemical.
Data set [2] concerns the target T1, Kappa-type opioid receptor (Homo sapiens, UniProt P41145). Put plainly: Agonist activity at human recombinant kappa opioid receptor expressed in CHO cells assessed as [35S]GTP-gamma-S binding after 3 hrs by liquid scintillation counting relative to (-)U50488. Type of data set: functional, cell-based. In outline:
(§1)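 hKOP-CHO membranes (50 μg protein) were incubated with 50 pM [35S]GTP-γ-S and 40 μM GDP. Final buffer was 50 mM Tris-HCl pH 7.4, 100 mM NaCl, 10 mM MgCl2, 1 mM EDTA, 1 mM DTT and 0.1% BSA. Incubation ran 3 hr at 25 °C. Nonspecific binding was set with 40 μM GTP-γ-S. Bound label was separated by vacuum filtration through GF/B and counted.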
(In general: GTPγS is a poorly hydrolysed GTP analogue; its binding reports G protein activation.)

Data set [3] addresses T2, Delta-type opioid receptor (Homo sapiens, UniProt P41143). Put plainly: Displacement of [3H]DADLE from human recombinant delta opioid receptor expressed in CHO cells at 10 uM after 2 hrs by liquid scintillation counting. Type of data set: cell-based. In outline:
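Radioligand (~2 nM) competition on human opioid receptor CHO membranes in Tris-HCl pH 7.4, 2 hr at 25 °C, with GF/B filtration and scintillation counting. Results are percent of control produced by a single test drug concentration, 1 μM or 10 μM as the line states. Nonspecific binding was set by 20 μM levallorphan (DADLE, DAMGO) or 1 μM (−)-U69,593 (U69,593).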

A short description of data set [4]: Chemical solubility of the compound in 50 mM Tris-HCl at pH 7.4. Type of data set: physicochemical. Conditions: buffer.
Data set [5] concerns the target T1, Kappa-type opioid receptor. Put plainly: Partial agonist activity at human recombinant kappa opioid receptor expressed in CHO cells assessed as [35S]GTP-gamma-S binding after 3 hrs by liquid scintillation counting relative to (-)U50488. Type of data set: functional, cell-based. In outline: as §1
For data set [6], the target named is T1, Kappa-type opioid receptor. Put plainly: Partial agonist activity at human recombinant kappa opioid receptor expressed in CHO cells assessed as [35S]GTP-gamma-S binding after 3 hrs by liquid scintillation counting. Type of data set: functional, cell-based. In outline: as §1
The target of data set [7] is Mu-type opioid receptor (Homo sapiens, UniProt P35372). Briefly: Displacement of [3H]DAMGO from human recombinant mu opioid receptor expressed in CHO cells after 2 hrs by liquid scintillation counting. Type of data set: cell-based. In outline:
(§2)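 Membranes from CHO cells stably transfected with human DOP, MOP or KOP receptor, in 50 mM Tris-HCl pH 7.4 with a protease inhibitor cocktail. The ~2 nM [3H]radioligand was displaced by 10 drug concentrations, in triplicate, for 2 hr at 25 °C, then filtered over GF/B. Nonspecific binding was set by 20 μM levallorphan (DADLE, DAMGO) or 1 μM (−)-U69,593 (U69,593). Ki (±SD) came from full curves, n=3.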
In general terms: Displacement assays read how much labelled ligand stays bound in the presence of the test substance.

Data set [8] has as its target T2, Delta-type opioid receptor. Put plainly: Displacement of [3H]DADLE from human recombinant delta opioid receptor expressed in CHO cells after 2 hrs by liquid scintillation counting. Type of data set: cell-based. In outline:
as §2

Data set [9] deals with T1, Kappa-type opioid receptor. Briefly: Displacement of [3H]U69593 from human recombinant kappa opioid receptor expressed in CHO cells after 2 hrs by liquid scintillation counting. Type of data set: cell-based. In outline:
as §2

T1 sequence (P41145 whole entry): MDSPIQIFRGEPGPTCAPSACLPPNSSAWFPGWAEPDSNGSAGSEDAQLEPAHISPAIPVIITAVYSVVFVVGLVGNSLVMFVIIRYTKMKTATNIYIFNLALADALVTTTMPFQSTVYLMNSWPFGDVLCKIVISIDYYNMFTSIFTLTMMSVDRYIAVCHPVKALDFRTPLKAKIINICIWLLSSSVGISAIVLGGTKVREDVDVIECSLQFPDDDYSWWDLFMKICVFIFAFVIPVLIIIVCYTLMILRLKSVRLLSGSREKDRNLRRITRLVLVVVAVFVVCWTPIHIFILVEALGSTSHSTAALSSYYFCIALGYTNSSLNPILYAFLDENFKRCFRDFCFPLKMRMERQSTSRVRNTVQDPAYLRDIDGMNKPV
T2 sequence (P41143 whole entry): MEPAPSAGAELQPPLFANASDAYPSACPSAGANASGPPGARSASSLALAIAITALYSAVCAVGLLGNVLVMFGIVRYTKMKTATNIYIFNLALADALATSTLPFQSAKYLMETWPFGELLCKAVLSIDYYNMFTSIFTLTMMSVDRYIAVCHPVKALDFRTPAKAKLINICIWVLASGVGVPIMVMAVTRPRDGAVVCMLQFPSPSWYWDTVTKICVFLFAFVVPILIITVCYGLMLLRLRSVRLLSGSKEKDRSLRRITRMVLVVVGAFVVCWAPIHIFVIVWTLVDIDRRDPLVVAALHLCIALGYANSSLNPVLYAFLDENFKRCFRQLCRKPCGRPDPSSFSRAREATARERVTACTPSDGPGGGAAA
Sequence of Mu-type opioid receptor (P35372 whole entry): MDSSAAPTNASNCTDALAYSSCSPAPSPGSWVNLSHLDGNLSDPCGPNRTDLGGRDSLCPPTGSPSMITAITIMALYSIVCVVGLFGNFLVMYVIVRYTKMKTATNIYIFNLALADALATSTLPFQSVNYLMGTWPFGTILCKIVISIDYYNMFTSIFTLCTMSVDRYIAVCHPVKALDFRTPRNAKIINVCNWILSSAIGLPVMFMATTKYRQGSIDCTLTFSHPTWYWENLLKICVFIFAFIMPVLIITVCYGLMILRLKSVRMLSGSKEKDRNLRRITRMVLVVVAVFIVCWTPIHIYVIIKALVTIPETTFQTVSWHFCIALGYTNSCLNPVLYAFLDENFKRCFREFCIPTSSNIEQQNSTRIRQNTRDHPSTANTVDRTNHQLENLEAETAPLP

For `COC(=O)[C@@H]1C[C@H](OC(C)=O)C(=O)[C@H]2[C@@]1(C)CC[C@H]1C(=O)O[C@H](C=O)C[C@]21C`, in [1], the solubility result was “Insoluble”.
For the compound `COC(=O)[C@@H]1C[C@H](OC(C)=O)C(=O)[C@H]2[C@@]1(C)CC[C@H]1C(=O)O[C@H](/C=C\c3ccoc3)C[C@]21C`, the Emax in data set [2] came out at 105%. The Activity in [3] came to 94%. Further, in data set [4], the solubility result was “Insoluble”.
Regarding `COC(=O)[C@@H]1C[C@H](OC(C)=O)C(=O)[C@H]2[C@@]1(C)CC[C@H]1C(=O)O[C@H](C(=O)c3ccccc3)C[C@]21C`, in data set [3], the Activity was 100%. Moreover, in data set [5], the Emax came out at 74%. Also, in [6], the EC50 is 2280 nM. In addition, the inhibition constant (Ki) in [7] is 1490 nM; in data set [8], greater than 10000 nM; in [9], 70 nM.
